Experimental data reported in ChEMBL document CHEMBL4312029, “Structure-activity relationship studies and in vitro and in vivo anticancer activity of novel 3-aroyl-1,4-diarylpyrroles against solid tumors and hematological malignancies” (Eur J Med Chem, 2020).
Calls of active or inactive are those of the source. The calls are words filed in the database; no cut-off is given here.

Tests used:
[1] = Cytotoxicity against IM resistant human LAMA84-r cells assessed as reduction in cell viability incubated for 48 hrs by MTT assay; type: functional, cell-based
T98G = assay: Cytotoxicity against human T98G cells assessed as reduction in cell viability incubated for 48 hrs by MTS assay; type: functional, cell-based
Outline: (§1)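 Increasing concentrations applied to glioblastoma and neuroblastoma lines to give dose-response viability curves; cytotoxic IC50 from triplicate experiments. Incubation 48 h, except U343MG at 72 h.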

KBM5 [2] = assay: Cytotoxicity against human KBM5 cells expressing IM- sensitive wild type Bcr/Abl assessed as reduction in cell viability incubated for 48 hrs by MTT assay; type: functional, cell-based; conditions: KBM5, 48 h
[3] = Cytotoxicity against human LAMA84-s cells expressing IM-sensitive wild type Bcr/Abl assessed as reduction in cell viability incubated for 48 hrs by MTT assay; type: functional, cell-based
PBMC = assay: Cytotoxicity against human PBMC assessed as cell viability by MTT assay; type: cell-based
Homo sapiens = species on record: Homo sapiens; assay: (§2) Cytotoxicity against human U343MG cells assessed as reduction in cell viability incubated for 72 hrs by MTS assay; type: functional, cell-based; outline: as §1
[4] = as §2; type: functional, cell-based; conditions: U-343MG; outline: as §1
Tubulin = assay: Inhibition of tubulin polymerization (unknown origin) incubated for 15 mins followed by GTP addition and measured for 20 mins by spectrophotometry; type: protein-complex assay, Homo sapiens
Outline: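 Tubulin assembly assay with tubulin at 10 µM. IC50 for inhibition of polymerization; run in duplicate or triplicate.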

U-87 MG = assay: Cytotoxicity against human U87MG cells assessed as reduction in cell viability incubated for 48 hrs by MTS assay; type: functional, cell-based, U-87MG ATCC; conditions: for inhibition: U-87MG ATCC; outline: as §1
HCT-116 = assay: Cytotoxicity against human HCT116 cells assessed as reduction in cell viability incubated for 48 hrs by MTT assay; type: functional, cell-based; conditions: for IC50: HCT-116, 48 h
SW480 = assay: Cytotoxicity against human SW480 cells assessed as reduction in cell viability incubated for 48 hrs by MTT assay; type: functional, cell-based; conditions: for IC50: SW480, 48 h
KU812 cell line = assay: Cytotoxicity against human KU812 cells expressing IM- sensitive wild type Bcr/Abl assessed as reduction in cell viability incubated for 48 hrs by MTT assay; type: functional, cell-based; conditions: KU812, 48 h
[5] = Cytotoxicity against human SK-N-BE cells assessed as reduction in cell viability incubated for 48 hrs by MTT assay; type: functional, cell-based; outline: as §1
SW-620 = assay: Cytotoxicity against human SW620 cells assessed as reduction in cell viability incubated for 48 hrs by MTT assay; type: functional, cell-based; conditions: for IC50: SW-620, 48 h
HT-29 = assay: Cytotoxicity against human HT-29 cells assessed as reduction in cell viability incubated for 48 hrs by MTT assay; type: functional, cell-based; conditions: for IC50: HT-29, 48 h
Tubulin (Homo sapiens) = Tubulin (Homo sapiens) (UniProt P68371+Q9H4B7+P0DPH7+P68366+Q13509+Q71U36+P04350+Q3ZCM7+P07437+P68363+Q9BQE3+Q6PEY2+Q13885+Q9BVA1+Q9BUF5); assay: Inhibition of [3H]colchicine binding to tubulin (unknown origin) at 5 uM incubated for 10 mins by DEAE-cellulose filter method relative to control; type: protein-complex assay
MCF7 = assay: Cytotoxicity against human MCF7 cells assessed as reduction in cell growth incubated for 96 hrs by MTT assay; type: functional, cell-based; conditions: MCF7, 96 h
Outline: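 Growth inhibition of human breast carcinoma cells, reported as IC50; run in duplicate or triplicate.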

KBM5 [6] = assay: Cytotoxicity against human KBM5 cells expressing IM-resistant Bcr/Abl T315I mutant assessed as reduction in cell viability incubated for 48 hrs by MTT assay; type: functional, cell-based; conditions: KBM5, 48 h
T-24 = assay: Cytotoxicity against human T24 cells assessed as reduction in cell viability incubated for 48 hrs by MTT assay; type: functional, cell-based; conditions: T-24, 48 h
[7] = Cytotoxicity against human SK-N-BE(2)C cells assessed as reduction in cell viability incubated for 48 hrs by MTT assay; type: functional, cell-based; outline: as §1
KBM5 [8] = assay: Induction of apoptotic cell death in human KBM5 cells expressing IM-resistant Bcr/Abl T315I mutant at 10 nM incubated for 48 hrs by Annexin V-staining based flow cytometry; type: functional
Outline: (§3)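 KBM5-WT and KBM5-T315I cells exposed 48 h to 10 nM test compound alone or combined with 10 nM nilotinib (nilotinib alone as comparator). Apoptotic cells quantified by annexin V staining and flow cytometry; triplicate.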

KBM5 [9] = assay: Induction of apoptotic cell death in human KBM5 cells expressing IM-sensitive wild type Bcr/Abl at 10 nM incubated for 48 hrs by Annexin V-staining based flow cytometry; type: functional; outline: as §3

## COc1cc(C(=O)c2cn(-c3cccc(N)c3)cc2-c2ccccc2[N+](=O)[O-])cc(OC)c1OC
[1]
  IC50: 0.02 µM
T98G
  Emax: 26.7%
  IC50: 0.0346 to 0.035 µM
  inhibition: Dose-dependent effect
KBM5 [2]
  IC50: 0.015 µM
[3]
  IC50: 0.018 µM
PBMC
  Activity: Non-Toxic
Homo sapiens
  inhibition: Dose-dependent effect
[4]
  Emax: 35.3%
  IC50: 0.03 to 0.0302 µM
Tubulin
  IC50: 0.71 µM
U-87 MG
  Emax: 32.4%
  IC50: 0.0299 to 0.03 µM
  inhibition: Dose-dependent effect
HCT-116
  inhibition: Dose-dependent effect
  IC50: 0.044 µM
SW480
  inhibition: Dose-dependent effect
  IC50: 0.164 µM
KU812 cell line
  IC50: 0.016 µM
[5]
  IC50: 0.311 µM
SW-620
  inhibition: Dose-dependent effect
  IC50: 0.038 µM
HT-29
  inhibition: Dose-dependent effect
  IC50: 0.051 µM
Tubulin (Homo sapiens)
  inhibition: 82%
MCF7
  IC50: 0.014 µM
KBM5 [6]
  IC50: 0.021 µM
T-24
  IC50: 0.012 µM
[7]
  IC50: 0.132 µM

## Cc1cn(-c2cc(NC(=O)c3ccc(C)c(Nc4nccc(-c5cccnc5)n4)c3)cc(C(F)(F)F)c2)cn1 [NILOTINIB]
[1]
  IC50: 0.126 µM
KBM5 [2]
  IC50: 0.012 µM
[3]
  IC50: 0.011 µM
KBM5 [8]
  Activity: Active
KU812 cell line
  IC50: 0.01 µM
KBM5 [6]
  IC50: 2.42 µM
KBM5 [9]
  Activity: Active

## COc1cc(C(=O)c2cn(-c3cccc(N)c3)cc2-c2ccccc2F)cc(OC)c1OC
[1]
  IC50: 0.014 µM
T98G
  Emax: 38.4%
  IC50: 0.054 to 0.0544 µM
  inhibition: Dose-dependent effect
KBM5 [2]
  IC50: 0.018 µM
[3]
  IC50: 0.015 µM
PBMC
  Activity: Non-Toxic
Homo sapiens
  inhibition: Dose-dependent effect
[4]
  Emax: 31%
  IC50: 0.0689 to 0.069 µM
Tubulin
  IC50: 0.5 µM
U-87 MG
  Emax: 22%
  IC50: 0.061 to 0.0614 µM
  inhibition: Dose-dependent effect
HCT-116
  inhibition: Dose-dependent effect
  IC50: 0.042 µM
SW480
  inhibition: Dose-dependent effect
  IC50: 0.162 µM
KU812 cell line
  IC50: 0.014 µM
[5]
  IC50: 0.244 µM
SW-620
  inhibition: Dose-dependent effect
  IC50: 0.123 µM
HT-29
  inhibition: Dose-dependent effect
  IC50: 0.056 µM
Tubulin (Homo sapiens)
  inhibition: 90%
MCF7
  IC50: 0.017 µM
KBM5 [6]
  IC50: 0.022 µM
T-24
  IC50: 0.034 µM
[7]
  IC50: 0.106 µM

## COc1cc(C(=O)c2cn(-c3ccccc3)cc2-c2cccc([N+](=O)[O-])c2)cc(OC)c1OC
Tubulin
  IC50: 0.94 µM
Tubulin (Homo sapiens)
  inhibition: 12%
MCF7
  IC50: 0.05 µM

## COc1cc(C(=O)c2cn(-c3cccc(C)c3)cc2-c2cccc(N)c2)cc(OC)c1OC
Tubulin
  IC50: 0.91 µM
Tubulin (Homo sapiens)
  inhibition: 64%
MCF7
  IC50: 0.13 µM

## COc1cc(C(=O)c2cn(-c3ccc(N)cc3)cc2-c2ccccc2[N+](=O)[O-])cc(OC)c1OC
Tubulin
  IC50: 0.52 µM
Tubulin (Homo sapiens)
  inhibition: 69%
MCF7
  IC50: 0.053 µM

## COc1ccc(-n2cc(C(=O)c3cc(OC)c(OC)c(OC)c3)c(-c3ccccc3)c2)cc1
Tubulin
  IC50: 0.96 µM
Tubulin (Homo sapiens)
  inhibition: 27%
MCF7
  IC50: 0.12 µM

## COc1cc(C(=O)c2cn(-c3ccc(C)cc3)cc2-c2ccccc2F)cc(OC)c1OC
Tubulin
  IC50: 0.78 µM
Tubulin (Homo sapiens)
  inhibition: 80%
MCF7
  IC50: 0.044 µM

## COc1cc(C(=O)c2cn(-c3ccc([N+](=O)[O-])cc3)cc2-c2ccccc2)cc(OC)c1OC
Tubulin
  IC50: 3.3 µM
Tubulin (Homo sapiens)
  inhibition: 18%
MCF7
  IC50: 4 µM

## COc1cc(C(=O)c2cn(-c3ccc(F)cc3)cc2-c2ccc(N)cc2)cc(OC)c1OC
[1]
  IC50: 0.022 µM
T98G
  Emax: 31%
  IC50: 0.0218 to 0.022 µM
  inhibition: Dose-dependent effect
KBM5 [2]
  IC50: 0.025 µM
[3]
  IC50: 0.02 µM
PBMC
  Activity: Non-Toxic
Homo sapiens
  inhibition: Dose-dependent effect
[4]
  Emax: 37.1%
  IC50: 0.02 to 0.0201 µM
Tubulin
  IC50: 0.5 µM
U-87 MG
  Emax: 32%
  IC50: 0.0458 to 0.046 µM
  inhibition: Dose-dependent effect
HCT-116
  inhibition: Dose-dependent effect
  IC50: 0.036 µM
SW480
  inhibition: Dose-dependent effect
  IC50: 0.167 µM
KU812 cell line
  IC50: 0.018 µM
[5]
  IC50: 0.288 µM
SW-620
  inhibition: Dose-dependent effect
  IC50: 0.047 µM
HT-29
  inhibition: Dose-dependent effect
  IC50: 0.035 µM
Tubulin (Homo sapiens)
  inhibition: 90%
MCF7
  IC50: 0.012 µM
KBM5 [6]
  IC50: 0.026 µM
T-24
  IC50: 0.048 µM
[7]
  IC50: 0.178 µM

## COc1cc(C(=O)c2cn(-c3cccc(N)c3)cc2-c2cccc([N+](=O)[O-])c2)cc(OC)c1OC
Tubulin
  IC50: 1.7 µM
Tubulin (Homo sapiens)
  inhibition: 32%
MCF7
  IC50: 0.51 µM

## COc1cc(C(=O)c2cn(-c3ccccc3)cc2-c2ccc(Cl)cc2)cc(OC)c1OC
Tubulin
  IC50: 1.2 µM
Tubulin (Homo sapiens)
  inhibition: 23%
MCF7
  IC50: 0.29 µM

## COc1cccc(-n2cc(C(=O)c3cc(OC)c(OC)c(OC)c3)c(-c3ccccc3)c2)c1
Tubulin
  IC50: 1.6 µM
Tubulin (Homo sapiens)
  inhibition: 25%
MCF7
  IC50: 0.5 µM

## COc1cc(C(=O)c2cn(-c3ccc(C)cc3)cc2-c2ccc(N)cc2)cc(OC)c1OC
Tubulin
  IC50: 0.36 µM
Tubulin (Homo sapiens)
  inhibition: 95%
MCF7
  IC50: 0.006 µM

## COc1cc(C(=O)c2cn(-c3ccccc3)cc2-c2ccc(Br)cc2)cc(OC)c1OC
Tubulin
  IC50: 0.77 µM
Tubulin (Homo sapiens)
  inhibition: 14%
MCF7
  IC50: 0.34 µM

## COc1cc(C(=O)c2cn(-c3ccc(N)cc3)cc2-c2ccccc2)cc(OC)c1OC
Tubulin
  IC50: 1.6 µM
Tubulin (Homo sapiens)
  inhibition: 67%
MCF7
  IC50: 0.035 µM

## COc1cc(C(=O)c2cn(-c3ccccc3)cc2-c2cc(F)ccc2F)cc(OC)c1OC
Tubulin
  IC50: 1.3 µM
Tubulin (Homo sapiens)
  inhibition: 24%
MCF7
  IC50: 0.23 µM

## COc1cc(C(=O)c2cn(-c3ccc(N)cc3)cc2-c2ccccc2F)cc(OC)c1OC
Tubulin
  IC50: 0.59 µM
Tubulin (Homo sapiens)
  inhibition: 79%
MCF7
  IC50: 0.028 µM

## COc1cc(C(=O)c2cn(-c3cccc(N)c3)cc2-c2ccc([N+](=O)[O-])cc2)cc(OC)c1OC
Tubulin
  IC50: 0.78 µM
Tubulin (Homo sapiens)
  inhibition: 41%
MCF7
  IC50: 0.11 µM

## COc1cc(C(=O)c2cn(-c3ccc(N)cc3)cc2-c2ccc([N+](=O)[O-])cc2)cc(OC)c1OC
Tubulin
  IC50: 1.8 µM
Tubulin (Homo sapiens)
  inhibition: 23%
MCF7
  IC50: 0.26 µM

## COc1cc(C(=O)c2cn(-c3ccc(F)cc3)cc2-c2cccc(N)c2)cc(OC)c1OC
Tubulin
  IC50: 0.41 µM
Tubulin (Homo sapiens)
  inhibition: 68%
MCF7
  IC50: 0.053 µM

## COc1cc(C(=O)c2cn(-c3ccc(N)cc3)cc2-c2cccc(N)c2)cc(OC)c1OC
Tubulin
  IC50: 0.87 µM
Tubulin (Homo sapiens)
  inhibition: 59%
MCF7
  IC50: 0.078 µM
